{"source": "ChEMBL document CHEMBL5724801", "about": "“EUbOPEN Chemogenomics Library - Multiplex” (2024)", "test_system": "HEK-293T", "test": "Multiplex assay against HEK293T", "format": "toxicity, cell-based", "conditions": "human", "in_short": "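Hoechst33342, BioTracker Green Microtubule Cytoskeleton Dye, MitoTracker Red and Annexin V Alexa Fluor 680 were added to live cells at seeding, and imaging on a CQ1 microscope at 37°C and 5% CO2 followed compound addition. Gating by CellPathfinder machine learning separated cells into Hoechst high-intensity objects or normal cells, then normal cells into healthy, pyknosed or fragmented nuclei, then pyknosed cells into mitotic or apoptotic. Per cents of healthy-nucleus cells are reported for the tubulin, mitochondrial-mass and membrane-permeability phenotypes.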", "key": {"[1]": {"conditions": "12 h, 1 µM, compound concentration 1 uM"}, "[2]": {"conditions": "12 h, 10 µM, compound concentration 10 uM"}, "[3]": {"conditions": "24 h, 1 µM, compound concentration 1 uM"}, "[4]": {"conditions": "24 h, 10 µM, compound concentration 10 uM"}, "[5]": {"conditions": "48 h, 1 µM, compound concentration 1 uM"}, "[6]": {"conditions": "48 h, 10 µM, compound concentration 10 uM"}}, "note": "“And” between values parts separate entries of the source, which are not always exact repeats. Equal entries are not always repeated.", "data": [{"compound": "CCCC(CCC)C(=O)O", "note": "[VALPROIC ACID]", "values": [{"measurement": "Population Apoptotic (%)", "setting": "[1]", "result": "39% and 28%"}, {"measurement": "Population Fragmented Nuclei (%)", "setting": "[1]", "result": "6% and 5%"}, {"measurement": "Population Healthy Nuclei (%)", "setting": "[1]", "result": "81% and 79%"}, {"measurement": "Population Hoechst High Intensity Objects (%)", "setting": "[1]", "result": "6% and 5%"}, {"measurement": "Population Membrane Permeable-Phenotype (%)", "setting": "[1]", "result": 0, "unit": "%"}, {"measurement": "Population Mitochondria Different-Phenotype (%)", "setting": "[1]", "result": "29% and 46%"}, {"measurement": "Population Mitotic Cells (%)", "setting": "[1]", "result": "60% and 71%"}, {"measurement": "Population Normal (%)", "setting": "[1]", "result": "93% and 94%"}, {"measurement": "Population Pyknosed Nuclei (%)", "setting": "[1]", "result": "12% and 15%"}, {"measurement": "Population Tubulin-Different-Phenotype (%)", "setting": "[1]", "result": "20% and 16%"}, {"measurement": "Total Cell Count", "setting": "[1]", "result": "513 and 367"}, {"measurement": "Population Apoptotic (%)", "setting": "[2]", "result": "34% and 44%"}, {"measurement": "Population Fragmented Nuclei (%)", "setting": "[2]", "result": "6% and 7%"}, {"measurement": "Population Healthy Nuclei (%)", "setting": "[2]", "result": "82% and 81%"}, {"measurement": "Population Hoechst High Intensity Objects (%)", "setting": "[2]", "result": 6, "unit": "%"}, {"measurement": "Population Membrane Permeable-Phenotype (%)", "setting": "[2]", "result": 0, "unit": "%"}, {"measurement": "Population Mitochondria Different-Phenotype (%)", "setting": "[2]", "result": "40% and 49%"}, {"measurement": "Population Mitotic Cells (%)", "setting": "[2]", "result": "66% and 55%"}, {"measurement": "Population Normal (%)", "setting": "[2]", "result": 93, "unit": "%"}, {"measurement": "Population Pyknosed Nuclei (%)", "setting": "[2]", "result": 11, "unit": "%"}, {"measurement": "Population Tubulin-Different-Phenotype (%)", "setting": "[2]", "result": "26% and 20%"}, {"measurement": "Total Cell Count", "setting": "[2]", "result": "455 and 446"}, {"measurement": "Population Apoptotic (%)", "setting": "[3]", "result": "28% and 45%"}, {"measurement": "Population Fragmented Nuclei (%)", "setting": "[3]", "result": "8% and 6%"}, {"measurement": "Population Healthy Nuclei (%)", "setting": "[3]", "result": "78% and 83%"}, {"measurement": "Population Hoechst High Intensity Objects (%)", "setting": "[3]", "result": 4, "unit": "%"}, {"measurement": "Population Membrane Permeable-Phenotype (%)", "setting": "[3]", "result": "1% and 0%"}, {"measurement": "Population Mitochondria Different-Phenotype (%)", "setting": "[3]", "result": "22% and 26%"}, {"measurement": "Population Mitotic Cells (%)", "setting": "[3]", "result": "71% and 54%"}, {"measurement": "Population Normal (%)", "setting": "[3]", "result": 95, "unit": "%"}, {"measurement": "Population Pyknosed Nuclei (%)", "setting": "[3]", "result": "12% and 9%"}, {"measurement": "Population Tubulin-Different-Phenotype (%)", "setting": "[3]", "result": "16% and 10%"}, {"measurement": "Total Cell Count", "setting": "[3]", "result": "663 and 469"}, {"measurement": "Population Apoptotic (%)", "setting": "[4]", "result": "28% and 23%"}, {"measurement": "Population Fragmented Nuclei (%)", "setting": "[4]", "result": "9% and 8%"}, {"measurement": "Population Healthy Nuclei (%)", "setting": "[4]", "result": "81% and 86%"}, {"measurement": "Population Hoechst High Intensity Objects (%)", "setting": "[4]", "result": "4% and 3%"}, {"measurement": "Population Membrane Permeable-Phenotype (%)", "setting": "[4]", "result": 0, "unit": "%"}, {"measurement": "Population Mitochondria Different-Phenotype (%)", "setting": "[4]", "result": "16% and 30%"}, {"measurement": "Population Mitotic Cells (%)", "setting": "[4]", "result": "71% and 76%"}, {"measurement": "Population Normal (%)", "setting": "[4]", "result": "95% and 96%"}, {"measurement": "Population Pyknosed Nuclei (%)", "setting": "[4]", "result": "9% and 5%"}, {"measurement": "Population Tubulin-Different-Phenotype (%)", "setting": "[4]", "result": "15% and 11%"}, {"measurement": "Total Cell Count", "setting": "[4]", "result": "649 and 593"}, {"measurement": "Population Apoptotic (%)", "setting": "[5]", "result": "19% and 36%"}, {"measurement": "Population Fragmented Nuclei (%)", "setting": "[5]", "result": "14% and 10%"}, {"measurement": "Population Healthy Nuclei (%)", "setting": "[5]", "result": "78% and 81%"}, {"measurement": "Population Hoechst High Intensity Objects (%)", "setting": "[5]", "result": "2% and 3%"}, {"measurement": "Population Membrane Permeable-Phenotype (%)", "setting": "[5]", "result": "3% and 1%"}, {"measurement": "Population Mitochondria Different-Phenotype (%)", "setting": "[5]", "result": "11% and 17%"}, {"measurement": "Population Mitotic Cells (%)", "setting": "[5]", "result": "80% and 63%"}, {"measurement": "Population Normal (%)", "setting": "[5]", "result": "97% and 96%"}, {"measurement": "Population Pyknosed Nuclei (%)", "setting": "[5]", "result": "6% and 8%"}, {"measurement": "Population Tubulin-Different-Phenotype (%)", "setting": "[5]", "result": "9% and 10%"}, {"measurement": "Total Cell Count", "setting": "[5]", "result": "1112 and 700"}, {"measurement": "Population Apoptotic (%)", "setting": "[6]", "result": "21% and 27%"}, {"measurement": "Population Fragmented Nuclei (%)", "setting": "[6]", "result": "15% and 13%"}, {"measurement": "Population Healthy Nuclei (%)", "setting": "[6]", "result": "79% and 82%"}, {"measurement": "Population Hoechst High Intensity Objects (%)", "setting": "[6]", "result": "3% and 1%"}, {"measurement": "Population Membrane Permeable-Phenotype (%)", "setting": "[6]", "result": "1% and 2%"}, {"measurement": "Population Mitochondria Different-Phenotype (%)", "setting": "[6]", "result": "11% and 12%"}, {"measurement": "Population Mitotic Cells (%)", "setting": "[6]", "result": "78% and 72%"}, {"measurement": "Population Normal (%)", "setting": "[6]", "result": "96% and 98%"}, {"measurement": "Population Pyknosed Nuclei (%)", "setting": "[6]", "result": "5% and 4%"}, {"measurement": "Population Tubulin-Different-Phenotype (%)", "setting": "[6]", "result": "9% and 6%"}, {"measurement": "Total Cell Count", "setting": "[6]", "result": "1088 and 947"}]}]}
